High-throughput results deposited in PubChem BioAssay by Johns Hopkins Ion Channel Center.
In the library only some 2.9% were active in any assay of this set; here they are far more common.
TRPC6 inh: inhibitors of mouse TRPC6 channel. HEK293-TRPC6, membrane potential dye, ACh-evoked depolarization; stronger effect = lower value. B-score at 10 µM. 310,000 tested, 1.1% active. AID 2553;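 active = B-score under library mean minus 3 SD, initial fluorescence not abnormally high, positive integrated signal ratio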;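 note: B-score derived from integrated fluorescence ratio over the kinetic read; more negative B-score means stronger inhibition of depolarization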
TRPC4 act: opens the mouse TRPC4 cation channel | Q9QUQ5 | HEK293 TRPC4beta/mu-opioid, Fluo4 calcium fluorescence; stronger effect = higher value | B-score at 10 µM | 310,000 tested, 0.49% active;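 active = B-score above 5 SD of library B-scores, and initial fluorescence ratio not above library mean plus 5 SD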;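 note: positive B-score marks a calcium rise read as TRPC4 activation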
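Assay system: HEK293 stable line with TRPC4beta plus mu-opioid receptor. Times: dye 45 min RT, read 110 s. Measured by: kinetic Fluo4 calcium fluorescence. Measure: B score of integrated ratio. Controls: assay buffer as low control, maximal DAMGO as high control.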
TRPC4 inh: TRPC4 (mouse) channel inhibition | AID 2247 | 300,000 tested, 0.39% active | HEK293 TRPC4beta/mu-opioid, DAMGO-evoked Fluo4 calcium flux; stronger effect = lower value | B-score at 10 µM;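 active = B-score over 3 SD under the library average, no early fluorescence shift, positive overall ratio signal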
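Assay system: HEK293 cells with stable TRPC4beta plus mu-opioid receptor expression. Dosing: single dose. Measured by: Fluo4 Ca2+ flux fluorescence. Also added: DAMGO in two steps, submaximal then maximal. Read-out: B score from integrated Fluo4 fluorescence ratio.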
TRPC6 act: activators of mouse TRPC6 channel. Q61143. HEK293-TRPC6 membrane potential dye fluorescence; stronger effect = higher value. B-score at 10 µM. 310,000 tested, 0.13% active. AID 2550;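 active = B-score of the integrated fluorescence ratio above library mean plus 3 SD, and starting fluorescence ratio within library mean plus 5 SD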;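 note: higher score means more depolarization so channel activation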
Kir21 block: blocks the mouse Kir2.1 inward-rectifier potassium channel; P35561; HEK293-Kir2.1, FluxOR thallium flux fluorescence; stronger effect = lower value; B-score at 10 µM; 310,000 tested, 0.85% active; AID 1672;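 active = fluorescence ratio B-score at or below minus 3 SD of library scores, with starting-brightness B-score within 2 SD, cut at about -4.2 in these data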;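 note: channel flux triggered by added potassium and thallium sulfate stimulus; B-score of peak minus minimum fluorescence over baseline after thallium stimulus; more negative B-score means stronger Kir2.1 block with less thallium influx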
Target sequence (P35561 whole entry, looked up): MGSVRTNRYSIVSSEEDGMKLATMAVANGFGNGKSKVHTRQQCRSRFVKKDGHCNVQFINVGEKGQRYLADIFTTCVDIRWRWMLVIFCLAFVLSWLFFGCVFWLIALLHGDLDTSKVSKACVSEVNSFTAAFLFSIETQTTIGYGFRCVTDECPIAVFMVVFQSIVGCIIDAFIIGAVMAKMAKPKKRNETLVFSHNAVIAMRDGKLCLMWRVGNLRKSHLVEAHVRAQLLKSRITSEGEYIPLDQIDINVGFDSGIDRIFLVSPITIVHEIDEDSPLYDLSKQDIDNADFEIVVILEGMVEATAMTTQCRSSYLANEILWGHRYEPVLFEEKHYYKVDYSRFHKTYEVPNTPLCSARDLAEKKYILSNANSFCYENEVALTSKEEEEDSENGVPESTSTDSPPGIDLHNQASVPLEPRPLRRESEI
TRPC4 PAM: allosterically enhances the mouse TRPC4 cation channel. Q9QUQ5. AID 2227. HEK293 TRPC4beta/mu-opioid, DAMGO EC20, Fluo-4 Ca2+ flux; stronger effect = higher value. 310,000 tested, 0.42% active. B-score at 10 µM;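 active = B-score of calcium response area above 5 SD of library B-scores, with initial fluorescence ratio within 5 SD of library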;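 note: B-score of integrated fluorescence ratio over time as area under calcium response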
TRPC4 spec 2: second selectivity test of TRPC6 inhibitors: effect on mouse TRPC4 | shares compounds with TRPC6 inh | HEK293 TRPC4/MOR, membrane potential dye fluorescence; channel activated by saturating DAMGO dose | inhibition, % at 10 µM | 920 tested, 42% active | AID 2776;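 active = compounds whose fluorescence signal differed from control wells by over 3 SD, either direction, in both duplicate plates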
TRPC4 spec: mouse TRPC4 off-target activity of TRPC6 inhibitors; shares compounds with TRPC6 inh; HEK293 TRPC4/mu-opioid, membrane potential fluorescence; activity change, negative = inhibition, % at 10 µM; 920 tested, 61% active; AID 2777;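 active = rise or fall in signal beyond 3 SD of buffer-only wells in both replicate plates, either sign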;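 note: integrated kinetic ratio of fluorescence range over baseline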
HEK293 MPD ctr 2-1: second check of TRPC6 inhibitor effects in parental HEK293 cells. shares compounds with TRPC6 inh. parental HEK293 membrane potential dye fluorescence; maximal acetylcholine challenge after compound addition. AID 2779. 920 tested, 31% active. signal change vs control, % at 10 µM;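 active = membrane potential signal moving either way by over 3 SD of the maximum-effect control, in both duplicate plates, meaning non-specific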
HEK293 MPD ctr-1: counter-screen for TRPC6 inhibitors: effect in parental HEK293 cells; 920 tested, 60% active; shares compounds with TRPC6 inh; AID 2780; parental HEK293 membrane potential dye fluorescence; membrane potential signal change, % at 10 µM;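 active = membrane potential signal shifting up or down by more than 3 SD of buffer-only wells, on both duplicate plates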
HEK293 MPD ctr-2: checks TRPC6 modulator effects in parental HEK293 cells; shares compounds with TRPC6 inh; membrane potential dye fluorescence; membrane potential signal change, % at 10 µM; 2,400 tested, 51% active;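 active = membrane potential signal moves up or down beyond 5 SD from buffer-only wells, on both duplicate plates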
HEK293 MPD ctr 2-2: second counter-screen for TRPC6 modulators: effect in parental HEK293 cells; 2,400 tested, 14% active; inhibition, % at 10 µM; membrane potential dye fluorescence; after compound, maximal acetylcholine stimulation; shares compounds with TRPC6 inh;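 active = membrane potential signal drops by more than 5 SD from the mean control signal, in both duplicate plates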;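 note: plate controls were acetylcholine ECmax control wells for no effect and buffer only wells for full effect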
TRPC4 ctr mod: tests whether TRPC6 modulators also affect mouse TRPC4 | shares compounds with TRPC6 inh | HEK293 TRPC4/mu-opioid, membrane potential fluorescence | percent change from control (negative = decrease, positive = increase), % at 10 µM | 2,400 tested, 69% active;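 active = membrane potential signal moved up or down beyond 5 SD of buffer control wells, in both duplicate plates, actives on both sides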;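 note: plate controls were assay buffer wells for no effect and DAMGO maximal-effect wells for full effect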
TRPC4/MOR inh 2: second check of whether TRPC6 modulators also affect mouse TRPC4 | shares compounds with TRPC6 inh | HEK293 TRPC4/mu-opioid, membrane potential dye fluorescence; stimulated with maximal-effect DAMGO | inhibition, % at 10 µM | 2,400 tested, 55% active | AID 488928;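 active = drop in membrane potential signal beyond 5 SD of the control wells in both duplicate plates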;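 note: TRPC4 counter screen for TRPC6 hits run under conditions tuned for TRPC6 not TRPC4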
TRPC6 inh conf: confirmation of mouse TRPC6 inhibitors. HEK293-TRPC6, membrane potential dye, ACh-evoked depolarization. inhibition, % at 10 µM. 3,300 tested, 43% active. shares compounds with TRPC6 inh;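 active = fluorescence ratio falls more than 5 SD below the full-stimulation control mean, in both duplicate runs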;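 note: integrated fluorescence ratio of peak minus minimum over baseline after agonist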
TRPC6 act conf: confirmation of mouse TRPC6 activators; AID 488961; HEK293-TRPC6 membrane potential dye fluorescence, FDSS; shares compounds with TRPC6 inh; activation, % at 10 µM; 2,800 tested, 11% active;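 active = ratio signal rise beyond 5 SD above unstimulated control wells' mean, seen in both duplicate runs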;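 note: plate controls were buffer EC0 wells for no effect and acetylcholine ECmax response for full effect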
Numbers without * were called inactive.

Screening O=C(c1ccc(Cl)cc1)n1c(NCc2ccccc2)n[nH]c1=S returned TRPC6 inh inactive, TRPC4 act inactive, TRPC4 inh inactive, TRPC6 act inactive, Kir21 block -0.24 and TRPC4 PAM inactive.
For Cc1cc(C(=O)COc2ccccc2Cl)c(C)n1-c1ccc2c(c1)OCO2 the results were TRPC6 inh inactive, TRPC4 act inactive, TRPC4 inh inactive, TRPC6 act inactive, Kir21 block -1.3 and TRPC4 PAM inactive.
For Cc1ccc(C(OCCN(C)C)c2cccc(C(F)(F)F)c2)cc1 (stereo not drawn) the results were TRPC6 inh -5.4*, TRPC4 act inactive, TRPC4 inh inactive, TRPC6 act inactive, Kir21 block -5.2*, TRPC4 PAM inactive, HEK293 MPD ctr-2 inactive, HEK293 MPD ctr 2-2 inactive, TRPC4 ctr mod 18%*, TRPC4/MOR inh 2 38%* and TRPC6 inh conf inactive.
O=C(C1CCN(CCCc2ccccc2)CC1)N(CCc1ccccc1)Cc1ccccc1 was read as TRPC6 inh -5.5*, TRPC4 act inactive, TRPC4 inh inactive, TRPC6 act inactive, Kir21 block -3.7, TRPC4 PAM inactive, HEK293 MPD ctr-2 110%*, HEK293 MPD ctr 2-2 inactive, TRPC4 ctr mod inactive, TRPC4/MOR inh 2 86%* and TRPC6 inh conf 68%*.
`Cc1cccc(N(CC(=O)NC2CCCCC2)C(=O)c2c(C)noc2C)c1` gave TRPC6 inh -6*, TRPC4 act inactive, TRPC4 inh inactive, TRPC6 act inactive, Kir21 block -0.01, TRPC4 PAM inactive, HEK293 MPD ctr-2 118%*, HEK293 MPD ctr 2-2 inactive, TRPC4 ctr mod 24%*, TRPC4/MOR inh 2 30%* and TRPC6 inh conf inactive.
`CC(=O)NC1(NC(C)=O)CCN(C)CC1` gave TRPC6 inh inactive, TRPC4 act inactive, TRPC4 inh inactive, TRPC6 act inactive, Kir21 block 1.1 and TRPC4 PAM inactive.
CCCCc1ccc(-c2csc(/C(C#N)=C\c3ccc(C)o3)n2)cc1 was read as TRPC6 inh -8.4*, TRPC4 act inactive, TRPC4 inh inactive, TRPC6 act inactive, Kir21 block -0.19, TRPC4 PAM inactive, TRPC4 spec 2 inactive, TRPC4 spec inactive, HEK293 MPD ctr 2-1 inactive, HEK293 MPD ctr-1 inactive and TRPC6 inh conf inactive.
OCCNc1nc(Nc2ccc(Br)cc2)nc2ccccc12 was read as TRPC6 inh -7*, TRPC4 act inactive, TRPC4 inh inactive, TRPC6 act inactive, Kir21 block -13*, TRPC4 PAM inactive, TRPC4 spec 2 46%*, TRPC4 spec -20%*, HEK293 MPD ctr 2-1 inactive, HEK293 MPD ctr-1 -181%*, TRPC6 inh conf inactive and TRPC6 act conf inactive.
CC(C)(c1ccccc1)c1ccc(OCCCN2CCNCC2)cc1 was read as TRPC6 inh -6.8*, TRPC4 act inactive, TRPC4 inh inactive, TRPC6 act inactive, Kir21 block -5.8*, TRPC4 PAM inactive, TRPC4 spec 2 34%*, TRPC4 spec inactive, HEK293 MPD ctr 2-1 inactive, HEK293 MPD ctr-1 2.3%*, TRPC6 inh conf inactive and TRPC6 act conf inactive.
Screening COc1ccc(CCn2nc(C)c([N+](=O)[O-])c2C)cc1 returned TRPC6 inh -5.2*, TRPC4 act inactive, TRPC4 inh inactive, TRPC6 act inactive, Kir21 block -0.3, TRPC4 PAM inactive, HEK293 MPD ctr-2 inactive, HEK293 MPD ctr 2-2 inactive, TRPC4 ctr mod 20%*, TRPC4/MOR inh 2 inactive and TRPC6 inh conf inactive.
`CCOc1ccc(OCCCCn2cnc3ccccc3c2=O)cc1` gave TRPC6 inh inactive, TRPC4 act inactive, TRPC4 inh inactive, TRPC6 act inactive, Kir21 block -0.46 and TRPC4 PAM inactive.
CC[N+](C)(CC)CCOC(=O)C(O)(c1ccccc1)C1CCCCC1 (stereo not drawn) was read as TRPC6 inh -8.9*, TRPC4 act inactive, TRPC4 inh inactive, TRPC6 act inactive, Kir21 block 0.58, TRPC4 PAM inactive, TRPC4 spec 2 inactive, TRPC4 spec inactive, HEK293 MPD ctr 2-1 -33%*, HEK293 MPD ctr-1 inactive, TRPC6 inh conf 83%* and TRPC6 act conf inactive.
`O=C1c2ccccc2C(=O)c2c1ccc1c(=O)n(C3CCCCC3)[nH]c21` gave TRPC6 inh -5.1*, TRPC4 act inactive, TRPC4 inh inactive, TRPC6 act inactive, Kir21 block 2.6, TRPC4 PAM inactive, HEK293 MPD ctr-2 -94%*, HEK293 MPD ctr 2-2 inactive, TRPC4 ctr mod -20%*, TRPC4/MOR inh 2 inactive, TRPC6 inh conf inactive and TRPC6 act conf inactive.
